Data as given in ChEMBL document CHEMBL3856208, “Lupane and 18α-oleanane derivatives substituted in the position 2, their cytotoxicity and influence on cancer cells” (Eur J Med Chem, 2016).

What was measured:
[1] = Cytotoxicity against human MRC5 cells after 72 hrs by MTS assay; assay type: toxicity, cell-based
Method in brief: (§1)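 Cells seeded at 25000–35000 cells/mL, compounds from DMSO dosed at time zero as four-fold dilutions. Exposure 72 h at 37 °C, 5% CO2, with MTS added for 1–4 h and OD read at 490 nm. Survival expressed as % of mean control OD, with IC50 from dose-response curves. Run as technical duplicates in at least three biological replicates.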

[2] = Cytotoxicity against human HCT116 cells after 72 hrs by MTS assay; assay type: functional, cell-based; conditions: HCT-116, 72 h; method in brief: as §1
[3] = Cytotoxicity against human A549 cells after 72 hrs by MTS assay; assay type: functional, cell-based; conditions: A549, 72 h; method in brief: as §1
[4] = Therapeutic index, ratio of IC50 for human MRC5 cells to IC50 for human CCRF-CEM cells; assay type: cell-based; conditions: MRC5 cells versus CCRF-CEM cells, read-out: Ratio IC50
[5] = Cytotoxicity against human CCRF-CEM cells after 72 hrs by MTS assay; assay type: functional, cell-based; method in brief: as §1
[6] = Cytotoxicity against p53 deficient human HCT116 cells after 72 hrs by MTS assay; assay type: functional, cell-based; conditions: HCT-116, 72 h; method in brief: as §1
[7] = Cytotoxicity against human CEM/DNR cells after 72 hrs by MTS assay; assay type: functional, cell-based; method in brief: as §1
[8] = Cytotoxicity against human K562-TAX cells after 72 hrs by MTS assay; assay type: functional, cell-based; method in brief: as §1
[9] = Cytotoxicity against human BJ cells after 72 hrs by MTS assay; assay type: toxicity, cell-based; method in brief: as §1
[10] = Cytotoxicity against human K562 cells after 72 hrs by MTS assay; assay type: functional, cell-based; conditions: K562, 72 h; method in brief: as §1
[11] = Cytotoxicity against human U2OS cells after 72 hrs by MTS assay; assay type: functional, cell-based; method in brief: as §1
[12] = Therapeutic index, ratio of IC50 for human BJ cells to IC50 for human CCRF-CEM cells; assay type: cell-based; conditions: BJ cells versus CCRF-CEM cells, read-out: Ratio IC50
CCRF-CEM [13] = assay: Inhibition of RNA synthesis in human CCRF-CEM cells assessed as decrease in BrU incorporation by measuring synthesized RNA levels at 4.6 uM after 24 hrs by propidium iodide staining-based flow cytometric method (reference value: 43.37%); assay type: functional; set-up: scale not given: the % may be the effect or the level left
[14] = Cell cycle arrest in human CCRF-CEM cells assessed as accumulation at G2/M phase at 4.6 uM after 24 hrs by propidium iodide staining-based flow cytometric method (reference value: 13.28%); assay type: functional
CCRF-CEM [15] = assay: Inhibition of DNA synthesis in human CCRF-CEM cells assessed as decrease in BrdU incorporation by measuring synthesized DNA levels at 4.6 uM after 24 hrs by propidium iodide staining-based flow cytometric method (reference value: 56.37%); assay type: functional; set-up: scale not given: the % may be the effect or the level left
Method in brief: (§2)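 CCRF-CEM cells were cultured and treated as for cell cycle analysis, then pulse-labeled with 10 µM BrDU for 30 min before harvest. Cells were ethanol-fixed, DNA-denatured in 2 M HCl for 30 min at room temperature, and neutralized with 0.1 M borax. Staining used anti-BrDU, then anti-mouse-FITC, then PI (0.1 mg/mL) with RNase A (0.5 mg/mL) for 1 h. Read-out was 488 nm flow cytometry.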

[16] = Cell cycle arrest in human CCRF-CEM cells assessed as accumulation at G2/M phase at 23 uM after 24 hrs by propidium iodide staining-based flow cytometric method (reference value: 13.28%); assay type: functional
[17] = Cell cycle arrest in human CCRF-CEM cells assessed as accumulation at sub G1 phase at 4.6 uM after 24 hrs by propidium iodide staining-based flow cytometric method (reference value: 1.8%); assay type: functional
[18] = Cell cycle arrest in human CCRF-CEM cells assessed as accumulation at sub G1 phase at 23 uM after 24 hrs by propidium iodide staining-based flow cytometric method (reference value: 1.8%); assay type: functional
[19] = Cell cycle arrest in human CCRF-CEM cells assessed as accumulation at S phase at 4.6 uM after 24 hrs by propidium iodide staining-based flow cytometric method (reference value: 50.33%); assay type: functional
[20] = Cell cycle arrest in human CCRF-CEM cells assessed as accumulation at G0/G1 phase at 23 uM after 24 hrs by propidium iodide staining-based flow cytometric method (reference value: 36.41%); assay type: functional
[21] = Cell cycle arrest in human CCRF-CEM cells assessed as accumulation at G0/G1 phase at 4.6 uM after 24 hrs by propidium iodide staining-based flow cytometric method (reference value: 36.41%); assay type: functional
CCRF-CEM [22] = assay: Inhibition of DNA synthesis in human CCRF-CEM cells assessed as decrease in BrdU incorporation by measuring synthesized DNA levels at 23 uM after 24 hrs by propidium iodide staining-based flow cytometric method (reference value: 56.37%); assay type: functional; set-up: scale not given: the % may be the effect or the level left; method in brief: as §2
CCRF-CEM [23] = assay: Inhibition of RNA synthesis in human CCRF-CEM cells assessed as decrease in BrU incorporation by measuring synthesized RNA levels at 23 uM after 24 hrs by propidium iodide staining-based flow cytometric method (reference value: 43.37%); assay type: functional; set-up: scale not given: the % may be the effect or the level left
[24] = Cell cycle arrest in human CCRF-CEM cells assessed as accumulation at S phase at 23 uM after 24 hrs by propidium iodide staining-based flow cytometric method (reference value: 50.33%); assay type: functional
CCRF-CEM [25] = assay: Mitotic arrest in human CCRF-CEM cells assessed as phosphorylation of histone-3 at Ser10 at 23 uM after 24 hrs by flow cytometric method (reference value: 1.66%)
CCRF-CEM [26] = assay: Mitotic arrest in human CCRF-CEM cells assessed as phosphorylation of histone-3 at Ser10 at 4.6 uM after 24 hrs by flow cytometric method (reference value: 1.66%); assay type: functional

Row | SMILES | IC50 at 72 h [1] [µM] | IC50 [2] [µM] | IC50 [3] [µM] | selectivity ratio [4] | IC50 [5] [µM] | IC50 [6] [µM] | IC50 [7] [µM] | IC50 [8] [µM] | IC50 at 72 h [9] [µM] | IC50 [10] [µM] | IC50 [11] [µM] | selectivity ratio [12] | other results
1 | COC(=O)[C@]12CC[C@@H](C(C)C)[C@@H]1[C@H]1CC[C@@H]3[C@@]4(C)CC(S)C(=O)C(C)(C)[C@@H]4CC[C@@]3(C)[C@]1(C)CC2 (stereo partly drawn) | > 50 | > 50 | > 50 | > 1.1 | 40 to 45.3 | > 50 | > 50 | > 50 | > 50 | > 50 | > 50 | > 1.1 | –
2 | CC1(C)CC[C@]23CC[C@]4(C)[C@H](CC[C@@H]5[C@@]6(C)CC(N)[C@H](O)C(C)(C)[C@@H]6CC[C@]54C)[C@H]2[C@H]1OC3 (stereo partly drawn) | 6.3 | 4.9 | 6.2 | 1.4 | 4.6 to 5 | 4.8 | 5.9 | 3.9 | 7.1 | 4.5 | 6.2 | 1.4 | Activity (CCRF-CEM [13]): 42.98%; Activity [14]: 11.5%; Activity (CCRF-CEM [15]): 53.53%; Activity [16]: 16.2%; Activity [17]: 2.79%; Activity [18]: 7.1%; Activity [19]: 47.8%; Activity [20]: 28.9%; Activity [21]: 40.7%; Activity (CCRF-CEM [22]): 1.88%; Activity (CCRF-CEM [23]): 2.23%; Activity [24]: 54.9%; Activity (CCRF-CEM [25]): 0.49%; Activity (CCRF-CEM [26]): 1.44%
